pIC50: −log10 of the molar value.
Legend:
[1] = Cmax in Sprague-Dawley rat at 10 mg/kg, po; format: ADME, organism-based; parameters: dose 10 mg/kg, route po; settings: in vivo
How it was run: (§1)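 Sprague-Dawley rats dosed IV at 1 mg/kg or by oral gavage at 10 mg/kg. Parameters from plasma exposure: AUC(0-t), AUC(0-∞), MRT, T1/2, Tmax, Vz, CLz, Cmax. Values are mean ± SD from three animals.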

[2] = AUC (0 to infinity) in Sprague-Dawley rat at 10 mg/kg, po; format: ADME, organism-based; parameters: dose 10 mg/kg, route po; settings: in vivo; how it was run: as §1
MOLM-13 = experiment: Induction of apoptosis in human MOLM-13 cells harboring FLT3-ITD mutant assessed as increase in cleaved caspase-3 level incubated for 24 hrs by Western blot analysis; format: functional, cell-based; settings: dose 0.1-3 µM
MOLM-14 [3] = experiment: Inhibition of AKT phosphorylation at Ser473 residue in human MOLM-14 cells harboring FLT3-ITD mutant incubated for 4 hrs by Western blot analysis; format: cell-based; settings: dose 0.01-3 µM
How it was run: (§2)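 Cells were exposed to the compound at a series of concentrations for 4 h, and whole-cell lysates were analysed by Western blot. MV4-11 cells were grown in IMDM with 10% FBS. MOLM13 and MOLM14 cells were grown in RPMI 1640 with 10% FBS. All cultures were kept at 37 °C with 5% CO2.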

MOLM-14 [4] = experiment: Induction of apoptosis in human MOLM-14 cells harboring FLT3-ITD mutant assessed as increase in cleaved PARP level incubated for 24 hrs by Western blot analysis; format: functional, cell-based; settings: dose 0.1-3 µM
MV4-11 [5] = experiment: Antitumor activity against human MV4-11 cells xenografted in nu/nu mouse assessed as suppression of cell proliferation administered orally via gavage for 28 days by ki67 staining based immunohistochemical analysis; format: functional; settings: dose 25-100 mg/kg/day, route po, time 28.0 day
How it was run: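 Tumours taken from MV4-11 xenograft mice after 28 days of daily oral dosing. Tissue stained with HE, Ki-67 (proliferation) and TUNEL (apoptosis), and treated groups compared with the vehicle group.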

MOLM-14 [6] = experiment: Inhibition of ERK phosphorylation at Thr202/Tyr204 residues in human MOLM-14 cells harboring FLT3-ITD mutant incubated for 4 hrs by Western blot analysis; format: cell-based; settings: dose 0.01-3 µM; how it was run: as §2
[7] = AUC (0 to infinity) in Sprague-Dawley rat at 1 mg/kg, iv; format: ADME, organism-based; parameters: dose 1 mg/kg, route iv; settings: in vivo; how it was run: as §1
BaF3 [8] = experiment: Antiproliferative activity against mouse BaF3 cells assessed as cell growth inhibition incubated for 72 hrs by CCK-8 assay; format: functional
How it was run: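 Parental BaF3 cells grown in RPMI 1640 with 10% FBS and 100 ng/ml IL-3 at 37 °C, 5% CO2. Plated at 1500-3000 cells/well and exposed to graded compound concentrations for 72 h. Proliferation read by CCK8 absorbance at 450 nm.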

MV4-11 [9] = experiment: Induction of apoptosis in human MV4-11 cells harboring FLT3-ITD mutant assessed as increase in cleaved caspase-3 level incubated for 24 hrs by Western blot analysis; format: functional, cell-based; settings: dose 0.1-3 µM
[10] = MRT (0 to t) in Sprague-Dawley rat at 1 mg/kg, iv; format: ADME, organism-based; settings: in vivo
How it was run: (§3)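 Sprague-Dawley rats were dosed either intravenously at 1 mg/kg or by oral gavage at 10 mg/kg. Plasma PK parameters were AUC(0-t), AUC(0-∞), MRT(0-t), T1/2, Tmax, Vz, CLz, Cmax and F%. Values are the mean ± SD of three independent animals.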

MOLM-14 [11] = experiment: Antiproliferative activity against human MOLM-14 cells transfected with FLT3-ITD mutant assessed as cell growth inhibition incubated for 72 hrs by CCK-8 assay; format: functional
How it was run: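 Cells kept at 37 °C, 5% CO2. MV4-11 grown in IMDM with 10% FBS. MOLM13, MOLM14, U937 and HL-60 grown in RPMI 1640 with 10% FBS. OCI-AML-2 grown in α-MEM with 20% FBS. Seeded at 1500-3000 cells/well and exposed to a concentration series for 72 h. Viability read by CCK8 absorbance at 450 nm.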

[12] = Cytotoxicity against human PBMC cells assessed as reduction in cell viability at 5 uM; format: toxicity, cell-based
[13] = Cmax in Sprague-Dawley rat at 1 mg/kg, iv; format: ADME, organism-based; parameters: dose 1 mg/kg, route iv; settings: in vivo; how it was run: as §1
[14] = Apparent volume of distribution in Sprague-Dawley rat at 10 mg/kg, po; format: ADME, organism-based; settings: in vivo; how it was run: as §1
BaF3 [15] = experiment: Antiproliferative activity against mouse BaF3 cells transfected with TEL fused FLT3 K663Q mutant assessed as cell growth inhibition incubated for 72 hrs by CCK-8 assay; format: functional
How it was run: (§4)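 Kinase-transformed isogenic BaF3 lines grown in RPMI 1640 with 10% FBS, 2% L-glutamine and pen/strep at 37 °C, 5% CO2. Seeded at 1500-3000 cells/well and treated with a compound concentration series for 72 h. Viability read by CCK8 absorbance at 450 nm.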

MV4-11 [16] = experiment: Induction of apoptosis in human MV4-11 cells harboring FLT3-ITD mutant assessed as increase in cleaved PARP level incubated for 24 hrs by Western blot analysis; format: functional, cell-based; settings: dose 0.1-3 µM
BaF3 [17] = experiment: Antiproliferative activity against mouse BaF3 cells transfected with FLT3 ITD F691L mutant assessed as cell growth inhibition incubated for 72 hrs by CCK-8 assay; format: functional; how it was run: as §4
[18] = Tmax in Sprague-Dawley rat at 1 mg/kg, iv; format: ADME, organism-based; settings: in vivo; how it was run: as §3
BaF3 [19] = experiment: Antiproliferative activity against mouse BaF3 cells transfected with FLT3 ITD mutant harboring HVDFREYEYD sequence from MV4-11 cells assessed as cell growth inhibition incubated for 72 hrs by CCK-8 assay; format: functional; how it was run: as §4
BaF3 [20] = experiment: Antiproliferative activity against mouse BaF3 cells transfected with TEL fused FLT3 Y842H mutant assessed as cell growth inhibition incubated for 72 hrs by CCK-8 assay; format: functional; how it was run: as §4
[21] = MRT (0 to t) in Sprague-Dawley rat at 10 mg/kg, po; format: ADME, organism-based; settings: in vivo; how it was run: as §3
MV4-11 [22] = experiment: Antitumor activity against human MV4-11 cells xenografted in nu/nu mouse assessed as inhibition of tumor growth at 100 mg/kg/day, po administered via gavage for 28 days relative to control; format: functional; settings: MV4-11, 672 h, time 28 day, read-out: TGI
How it was run: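 MV4-11 cells implanted in mice. Once tumours reached a mean of about 200 mm3, mice were dosed orally once daily for 28 days with vehicle or 25, 50 or 100 mg/kg/day. Tumour size and body weight tracked relative to starting values; final tumour weight also recorded.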

MV4-11 [23] = experiment: Inhibition of AKT phosphorylation at Ser473 residue in human MV4-11 cells harboring FLT3-ITD mutant incubated for 4 hrs by Western blot analysis; format: cell-based; settings: dose 0.01-3 µM; how it was run: as §2
[24] = target: Platelet-derived growth factor receptor beta (Homo sapiens, UniProt P09619); experiment: Inhibition of PDGFRbeta (unknown origin) preincubated for 60 mins followed by ATP addition and measured after 1 hr by ADP-Glo assay
Platelet-derived growth factor receptor beta, sequence (P09619 whole entry): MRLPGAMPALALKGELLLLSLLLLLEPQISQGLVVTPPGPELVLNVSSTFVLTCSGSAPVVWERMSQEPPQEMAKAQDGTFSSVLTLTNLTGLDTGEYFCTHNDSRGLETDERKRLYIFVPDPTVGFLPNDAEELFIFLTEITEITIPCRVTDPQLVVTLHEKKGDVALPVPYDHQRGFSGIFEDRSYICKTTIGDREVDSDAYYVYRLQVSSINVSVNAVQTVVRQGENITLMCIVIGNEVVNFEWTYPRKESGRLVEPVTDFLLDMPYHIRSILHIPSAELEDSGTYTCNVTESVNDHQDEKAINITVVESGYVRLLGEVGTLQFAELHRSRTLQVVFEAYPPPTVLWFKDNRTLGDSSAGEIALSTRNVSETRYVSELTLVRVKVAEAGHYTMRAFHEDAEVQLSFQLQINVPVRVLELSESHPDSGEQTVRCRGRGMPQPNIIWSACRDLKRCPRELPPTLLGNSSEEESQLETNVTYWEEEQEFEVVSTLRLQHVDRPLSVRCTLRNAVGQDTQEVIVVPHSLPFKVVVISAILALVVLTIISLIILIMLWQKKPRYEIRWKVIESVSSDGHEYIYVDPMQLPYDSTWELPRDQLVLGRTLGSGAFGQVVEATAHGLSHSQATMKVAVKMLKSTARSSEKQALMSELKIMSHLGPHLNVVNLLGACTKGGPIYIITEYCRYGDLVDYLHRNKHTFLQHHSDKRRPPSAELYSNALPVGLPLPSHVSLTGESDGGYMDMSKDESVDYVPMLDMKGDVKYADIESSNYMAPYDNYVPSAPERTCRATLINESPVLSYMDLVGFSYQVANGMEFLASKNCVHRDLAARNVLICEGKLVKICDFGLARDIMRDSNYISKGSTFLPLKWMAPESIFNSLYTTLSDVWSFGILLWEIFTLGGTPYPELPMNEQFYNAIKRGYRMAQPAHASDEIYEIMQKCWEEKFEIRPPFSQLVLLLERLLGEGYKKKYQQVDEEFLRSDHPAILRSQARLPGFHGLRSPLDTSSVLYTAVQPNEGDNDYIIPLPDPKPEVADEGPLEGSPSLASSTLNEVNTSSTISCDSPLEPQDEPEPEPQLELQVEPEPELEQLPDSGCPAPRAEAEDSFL
How it was run: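 ADP-Glo luminescence assay. Kinase was preincubated with compound for 60 min at room temperature, then ATP/substrate was added and the reaction ran 1 h at 37 °C. ADP-Glo reagent was added for 40 min, then detection reagent for 30 min, and luminescence was read. Enzyme and ATP per target: KIT 20 ng/µL, 50 µM ATP; PDGFRα 2.5 ng/µL, 25 µM ATP; PDGFRβ 1.25 ng/µL, 25 µM ATP. IC50 was taken from the dose-response fit.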

cells = format: functional; settings: Homo sapiens, AML3; time 72 hrs

Cmax [1]: 3630 ng/mL
AUC(0-inf) [2]: 28000 ng·h/mL
AUC(0-inf) [7]: 1590 ng·h/mL
GI50 (BaF3 [8]): > 10 µM
MRT last [10]: 1.9 h
GI50 (MOLM-14 [11]): 0.343 µM
Cmax [13]: 1030 ng/mL
Vz [14]: 1.5 L/kg
GI50 (BaF3 [15]): 9.4 µM
GI50 (BaF3 [17]): > 10 µM
Tmax [18]: 1.2 min
GI50 (BaF3 [19]): 0.032 µM
GI50 (BaF3 [20]): 7.5 µM
MRT last [21]: 4.5 h
pIC50 [24]: 6.68
Structure (SMILES): CC(=O)Nc1cc(Oc2ccc(NC(=O)Cc3ccccc3C(F)(F)F)cc2)ncn1
Activity (MOLM-13): Dose-Dependent Effect
inhibition (MOLM-14 [3]): Dose-Dependent Effect
Activity (MOLM-14 [4]): Dose-Dependent Effect
Activity (MV4-11 [5]): Dose-Dependent Effect
inhibition (MOLM-14 [6]): Dose-Dependent Effect
Activity (MV4-11 [9]): Dose-Dependent Effect
Activity [12]: Non-Toxic
Activity (MV4-11 [16]): Dose-Dependent Effect
inhibition in vivo at 100 mg/kg/day (MV4-11 [22]): 80%
inhibition (MV4-11 [23]): Dose-Dependent Effect
GI50 (cells): > 10 µM

From ChEMBL document CHEMBL5260841, “Discovery of N-(4-(6-Acetamidopyrimidin-4-yloxy)phenyl)-2-(2-(trifluoromethyl)phenyl)acetamide (CHMFL-FLT3-335) as a Potent FMS-like Tyrosine Kinase 3 Internal Tandem Duplication (FLT3-ITD) Mutant Selective Inhibitor for Acute Myeloid Leukemia” (J Med Chem, 2019)
